For orientation: IC50 means the concentration that inhibits the measured activity by half. A higher IC50 goes with lower potency. By inhibition is commonly meant the percentage by which the read-out fell short of the control.

Chain of ABCB1 (P-glycoprotein) (P08183 whole entry): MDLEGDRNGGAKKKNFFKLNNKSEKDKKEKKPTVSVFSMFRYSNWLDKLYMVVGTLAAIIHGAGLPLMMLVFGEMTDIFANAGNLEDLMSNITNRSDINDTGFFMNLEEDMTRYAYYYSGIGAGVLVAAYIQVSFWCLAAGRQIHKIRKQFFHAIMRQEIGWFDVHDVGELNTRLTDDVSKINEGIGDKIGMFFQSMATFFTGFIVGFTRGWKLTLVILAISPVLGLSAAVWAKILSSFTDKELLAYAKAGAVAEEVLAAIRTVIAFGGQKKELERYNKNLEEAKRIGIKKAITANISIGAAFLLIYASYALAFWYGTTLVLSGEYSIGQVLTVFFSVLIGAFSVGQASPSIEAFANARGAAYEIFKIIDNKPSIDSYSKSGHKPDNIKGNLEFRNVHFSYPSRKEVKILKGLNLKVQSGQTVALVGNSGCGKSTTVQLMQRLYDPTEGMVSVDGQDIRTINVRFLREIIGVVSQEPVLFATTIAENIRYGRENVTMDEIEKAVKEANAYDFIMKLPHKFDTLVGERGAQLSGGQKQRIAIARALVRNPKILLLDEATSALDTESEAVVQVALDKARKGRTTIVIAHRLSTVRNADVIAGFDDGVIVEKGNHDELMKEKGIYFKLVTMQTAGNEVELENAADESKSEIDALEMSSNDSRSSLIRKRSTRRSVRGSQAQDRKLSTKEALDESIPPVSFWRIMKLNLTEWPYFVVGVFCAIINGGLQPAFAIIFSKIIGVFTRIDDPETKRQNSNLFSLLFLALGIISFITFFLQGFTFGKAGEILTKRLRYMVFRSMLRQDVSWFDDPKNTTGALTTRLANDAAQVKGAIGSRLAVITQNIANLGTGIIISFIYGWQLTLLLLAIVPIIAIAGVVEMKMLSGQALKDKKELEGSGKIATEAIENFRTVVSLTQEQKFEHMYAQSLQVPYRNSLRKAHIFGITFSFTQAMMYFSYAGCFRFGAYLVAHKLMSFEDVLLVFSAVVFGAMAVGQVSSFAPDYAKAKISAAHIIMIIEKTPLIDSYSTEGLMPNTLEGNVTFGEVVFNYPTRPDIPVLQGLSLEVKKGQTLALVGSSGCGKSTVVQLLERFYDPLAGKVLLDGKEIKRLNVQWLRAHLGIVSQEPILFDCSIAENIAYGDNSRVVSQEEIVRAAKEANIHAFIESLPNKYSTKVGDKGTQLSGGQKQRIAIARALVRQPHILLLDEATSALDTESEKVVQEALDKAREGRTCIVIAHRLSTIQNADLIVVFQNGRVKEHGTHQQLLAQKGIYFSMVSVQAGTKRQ

The first data set relates to HeLa. Briefly: Antiproliferative activity against human HeLa cells after 72 hrs by MTT assay. Format: functional, cell-based.
Conditions: not given
A digest of the protocol: (§1)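 Cells grown in MEM with 10% FCS, 1% non-essential amino acids and 1% penicillin-streptomycin. Seeded at 5000 cells/well, exposed to 0.1–30.0 µM compound for 72 h. MTT (5 mg/ml solution) was then added for 4 h, formazan dissolved in DMSO, and absorbance read at 545 nm. Cisplatin served as positive control. IC50 came from sigmoidal dose–response fits (log inhibitor vs normalized response, variable slope).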
In general terms: Tetrazolium assays rely on reduction of a dye to a coloured formazan, in cell work by metabolically active cells.
Compound `CCO/N=C1/C=C2[C@H](CC[C@]3(C)[C@@H]([C@@]4(C)OC(C)(C)O[C@@H]4CCC(C)(C)O)CC[C@@]23O)[C@@]2(C)C[C@@H]3OC(C)(C)O[C@@H]3C[C@@H]12` gave an IC50 of 29.1 µM.

In another data set the test system is SiHa. The data set is described as follows: Antiproliferative activity against human SiHa cells after 72 hrs by MTT assay. It is filed as functional, cell-based.
Conditions: not given
A digest of the protocol:
as §1
Consider `CCO/N=C1/C=C2[C@H](CC[C@]3(C)[C@@H]([C@@]4(C)OC(C)(C)O[C@@H]4CCC(C)(C)O)CC[C@@]23O)[C@@]2(C)C[C@@H]3OC(C)(C)O[C@@H]3C[C@@H]12`, for which the 50% inhibitory concentration (IC50) was greater than 30 µM.

Another data set has as its system MDA-MB-231. The data set is described as follows: Antiproliferative activity against human MDA-MB-231 cells after 72 hrs by MTT assay. It is filed as functional, cell-based. The following applies: MDA-MB-231, 72 h. A digest of the protocol:
as §1
The compound `CCO/N=C1/C=C2[C@H](CC[C@]3(C)[C@@H]([C@@]4(C)OC(C)(C)O[C@@H]4CCC(C)(C)O)CC[C@@]23O)[C@@]2(C)C[C@@H]3OC(C)(C)O[C@@H]3C[C@@H]12` gave an IC50 of 25.1 µM. That is a double-digit micromolar value.

In a further data set the test system is MCF7. Briefly: Antiproliferative activity against human MCF7 cells after 72 hrs by MTT assay. It is filed as functional, cell-based. The following applies: MCF7, 72 h. A digest of the protocol:
as §1
In the case of `CCO/N=C1/C=C2[C@H](CC[C@]3(C)[C@@H]([C@@]4(C)OC(C)(C)O[C@@H]4CCC(C)(C)O)CC[C@@]23O)[C@@]2(C)C[C@@H]3OC(C)(C)O[C@@H]3C[C@@H]12`, it took 13.1 µM to reach half-maximal inhibition (IC50).

Test system in the next data set: not listed separately
Briefly: Cytotoxicity against mouse L5178 cells expressing human ABCB1 after 48 hrs by MTT assay. It is filed as functional, cell-based. The following applies: L5178, 48 h. A digest of the protocol: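 Parental mouse lymphoma L5178 and the MDR line made by pHa MDR1/A retrovirus transfection, selected with 60 µg/L colchicine. Grown in McCoy's 5A with horse serum at 37°C, 5% CO2. 5 x 10^4 cells/well, serial compound dilutions, 48 h. MTT added to 0.5 mg/mL final for 4 h, then 10% SDS in 0.01 M HCl overnight, OD read at 540 and 630 nm. IC50 taken as median cytotoxic activity (Dm) from control lanes of checkerboard plates, n=2.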
Turning to `CCO/N=C1/C=C2[C@H](CC[C@]3(C)[C@@H]([C@@]4(C)OC(C)(C)O[C@@H]4CCC(C)(C)O)CC[C@@]23O)[C@@]2(C)C[C@@H]3OC(C)(C)O[C@@H]3C[C@@H]12`, 42.2 µM corresponded to half-maximal inhibition (IC50).

A further data set has as its target ABCB1 (P-glycoprotein) (Homo sapiens, UniProt P08183). The data set is described as follows: Inhibition of human ABCB1 expressed in mouse L5178 cells assessed as increase in rhodamine-123 accumulation at 20 uM after 10 mins by flow cytometric analysis relative to control. The following applies: mouse L5178 cells expressing human ABCB1, probe rhodamine-123. Format: cell-based. A digest of the protocol: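 Cells at 2 × 10^6/mL were preincubated 10 min with compound. Rhodamine 123 then added to 5.2 µM final, 20 min at 37 °C. Cells washed twice in PBS, resuspended and read by flow cytometry. Percent inhibition was scaled between MDR-cell accumulation (0%) and parental L5178 accumulation (100%). Controls: 100 nM tariquidar (positive) and 2% DMSO (negative).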
(In general: Flow cytometry measures light scatter and fluorescence of single cells or particles in a stream.)
In the case of `CCO/N=C1/C=C2[C@H](CC[C@]3(C)[C@@H]([C@@]4(C)OC(C)(C)O[C@@H]4CCC(C)(C)O)CC[C@@]23O)[C@@]2(C)C[C@@H]3OC(C)(C)O[C@@H]3C[C@@H]12`, the inhibition at 10 min, 20 µM is 75%.

Test system in the next data set: not listed separately
Briefly: Synergistic cytotoxicity against mouse L5178 cells assessed as combination index at ED50 using 150:1 test compound to doxorubicin ratio after 48 hrs by MTT-based checkerboard microplate method. Format: functional.
Conditions: not given
A digest of the protocol: (§2)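 Checkerboard microplate combinations of compound with doxorubicin at constant molar ratios. 5 × 10^4 cells/well in McCoy's 5A, 48 h at 37°C, 5% CO2. MTT added to 0.5 mg/mL final for 4 h, SDS/HCl overnight, OD read at 540 and 630 nm. Combination indices derived per ratio for 50%, 75% and 90% growth inhibition by median-effect analysis.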
`CCO/N=C1/C=C2[C@H](CC[C@]3(C)[C@@H]([C@@]4(C)OC(C)(C)O[C@@H]4CCC(C)(C)O)CC[C@@]23O)[C@@]2(C)C[C@@H]3OC(C)(C)O[C@@H]3C[C@@H]12`: the CI is recorded as 0.18.

Test system in a further data set: not listed separately
Briefly: Synergistic cytotoxicity against mouse L5178 cells expressing human ABCB1 assessed as combination index at ED50 using 15:1 test compound to doxorubicin ratio after 48 hrs by MTT-based checkerboard microplate method. Format: functional.
Conditions: not given
A digest of the protocol: as §2
As to `CCO/N=C1/C=C2[C@H](CC[C@]3(C)[C@@H]([C@@]4(C)OC(C)(C)O[C@@H]4CCC(C)(C)O)CC[C@@]23O)[C@@]2(C)C[C@@H]3OC(C)(C)O[C@@H]3C[C@@H]12`, the CI is listed as 0.62.

Test system in another data set: not listed separately
The data set is described as follows: Synergistic cytotoxicity against mouse L5178 cells assessed as combination index at ED90 using 150:1 test compound to doxorubicin ratio after 48 hrs by MTT-based checkerboard microplate method. Format: functional.
Conditions: not given
In short, it runs like this: as §2
On to `CCO/N=C1/C=C2[C@H](CC[C@]3(C)[C@@H]([C@@]4(C)OC(C)(C)O[C@@H]4CCC(C)(C)O)CC[C@@]23O)[C@@]2(C)C[C@@H]3OC(C)(C)O[C@@H]3C[C@@H]12`, for which the CI stood at 0.73.

Test system in the next data set: not listed separately
Briefly: Synergistic cytotoxicity against mouse L5178 cells expressing human ABCB1 assessed as combination index at ED75 using 15:1 test compound to doxorubicin ratio after 48 hrs by MTT-based checkerboard microplate method. Format: functional.
Conditions: not given
In short, it runs like this:
as §2
Consider `CCO/N=C1/C=C2[C@H](CC[C@]3(C)[C@@H]([C@@]4(C)OC(C)(C)O[C@@H]4CCC(C)(C)O)CC[C@@]23O)[C@@]2(C)C[C@@H]3OC(C)(C)O[C@@H]3C[C@@H]12`, for which the CI was 0.17.

Test system in another data set: not listed separately
The data set is described as follows: Synergistic cytotoxicity against mouse L5178 cells expressing human ABCB1 assessed as combination index at ED50 using 30:1 test compound to doxorubicin ratio after 48 hrs by MTT-based checkerboard microplate method. It is filed as functional.
Conditions: not given
A digest of the protocol:
as §2
With `CCO/N=C1/C=C2[C@H](CC[C@]3(C)[C@@H]([C@@]4(C)OC(C)(C)O[C@@H]4CCC(C)(C)O)CC[C@@]23O)[C@@]2(C)C[C@@H]3OC(C)(C)O[C@@H]3C[C@@H]12`, the CI is given as 0.23.

Test system in a further data set: not listed separately
Briefly: Synergistic cytotoxicity against mouse L5178 cells expressing human ABCB1 assessed as combination index at ED90 using 30:1 test compound to doxorubicin ratio after 48 hrs by MTT-based checkerboard microplate method. It is filed as functional.
Conditions: not given
A digest of the protocol: as §2
Take `CCO/N=C1/C=C2[C@H](CC[C@]3(C)[C@@H]([C@@]4(C)OC(C)(C)O[C@@H]4CCC(C)(C)O)CC[C@@]23O)[C@@]2(C)C[C@@H]3OC(C)(C)O[C@@H]3C[C@@H]12`: the CI came to 0.26.

Test system in the next data set: not listed separately
The data set is described as follows: Synergistic cytotoxicity against mouse L5178 cells expressing human ABCB1 assessed as combination index at ED50 using 7.5:1 test compound to doxorubicin ratio after 48 hrs by MTT-based checkerboard microplate method. It is filed as functional.
Conditions: not given
In short, it runs like this:
as §2
On to `CCO/N=C1/C=C2[C@H](CC[C@]3(C)[C@@H]([C@@]4(C)OC(C)(C)O[C@@H]4CCC(C)(C)O)CC[C@@]23O)[C@@]2(C)C[C@@H]3OC(C)(C)O[C@@H]3C[C@@H]12`, for which the CI is listed as 0.19.

These data come from ChEMBL document CHEMBL4145462, “Nitrogen-containing ecdysteroid derivatives vs. multi-drug resistance in cancer: Preparation and antitumor activity of oximes, oxime ethers and a lactam” (Eur J Med Chem, 2018).
